Test results reported in ChEMBL document CHEMBL1133638, “Synthesis and biological activity of a novel 11a-homo (cyclohexyl) prostaglandin” (J Med Chem, 2000).

Legend:
[1] = Evaluated for its concentration at which 50% of maximal stimulation of phosphoinositide turnover was observed; assay type: functional, Mus musculus
Procedure, shortened: (§1)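 Swiss 3T3 mouse fibroblasts with FP receptors, confluent, labelled 24-30 h at 37 °C with 1.0-1.5 μCi [3H]-myo-inositol in DMEM. Rinsed into DMEM/F-12 with 10 mM LiCl, then agonist or solvent for 60 min at 37 °C, triplicate. Stopped with ice-cold 0.1 M formic acid. Total [3H]IPs isolated on anion-exchange resin and counted.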

Mus musculus [2] = species: Mus musculus; assay: Evaluated for percent maximum response relative to cloprostenol (n=2); assay type: functional; procedure, shortened: as §1
Mus musculus [3] = species: Mus musculus; assay: Evaluated for percent maximum response relative to cloprostenol (n = 105); assay type: functional; procedure, shortened: as §1
Mus musculus [4] = species: Mus musculus; assay: Evaluated for percent maximum response relative to cloprostenol (n=11); assay type: functional; procedure, shortened: as §1

Row | Structure (SMILES) | EC50 [1] | Max response (Mus musculus [2]) | Max response (Mus musculus [3]) | Max response (Mus musculus [4])
1 | O=C(O)CCC/C=C\C[C@@H]1[C@@H](/C=C/[C@@H](O)COc2cccc(Cl)c2)[C@H](O)CC[C@@H]1O | 319 nM | 72% |  | 
2 | O=C(O)CCC/C=C\C[C@@H]1[C@@H](/C=C/[C@H](O)COc2cccc(Cl)c2)[C@H](O)CC[C@@H]1O | 2750 nM | 50% |  | 
3 | O=C(O)CCC/C=C\CC1C(O)CC(O)C1/C=C/C(O)COc1cccc(Cl)c1 (stereo not drawn) [CLOPROSTENOL] | 1 nM |  | 100% | 
4 | CCCCC[C@H](O)/C=C/[C@@H]1[C@@H](C/C=C\CCCC(=O)O)[C@@H](O)C[C@H]1O [DINOPROST] | 23 nM |  |  | 91%
